Measurements reported in ChEMBL document CHEMBL2176905 (J Med Chem, 2012).
Counter-ions that a name gives are not always drawn. Each block holds one compound with its values, some of them ahead of it. Active and inactive are the calls of the source. No cut-off for these calls is given here. Residues, ends and D or L forms follow the SMILES beside them. *: point of attachment. PhAc = O=C(Cc1ccccc1)*; Tfa = O=C(C(F)(F)F)*; NHBu = CCCCN*

Key:
Neutrophil elastase [1] = molecular target: T1, Neutrophil elastase (Homo sapiens, UniProt P08246); assay: Inhibition of human neutrophil elastase assessed as hydrolysis of N-succinyl-Ala-Ala-Pro-Val-p-nitroanilide incubated for 2 hrs measured for 20 mins by microplate reader analysis
T1 sequence (P08246 whole entry): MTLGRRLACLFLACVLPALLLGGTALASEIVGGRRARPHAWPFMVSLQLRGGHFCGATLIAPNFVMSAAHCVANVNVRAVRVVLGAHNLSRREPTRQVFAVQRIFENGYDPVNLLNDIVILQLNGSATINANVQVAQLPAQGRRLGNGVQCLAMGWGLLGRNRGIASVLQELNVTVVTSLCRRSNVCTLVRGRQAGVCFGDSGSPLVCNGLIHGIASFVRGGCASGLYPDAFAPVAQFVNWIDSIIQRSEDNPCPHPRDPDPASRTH
Procedure, shortened: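 HNE (stock 2.8 μM in pH 5.5 acetate/0.5 M NaCl; final 30 nM) preincubated 2 h at 25 °C with inhibitor (final 0.5−50 μM, 7 concentrations) in 0.1 M HEPES, 0.5 M NaCl, pH 7.25, 5.5% DMSO. Suc-Ala-Ala-Pro-Val-pNA added (final 0.35 mM). Hydrolysis rate read kinetically at 405 nm, 25 °C, 20 min. Duplicates; IC50 derived.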

Prothrombin [2] = molecular target: T2, Prothrombin (Homo sapiens, UniProt P00734); assay: Inhibition of thrombin assessed as hydrolysis of H-D-Pro-L-Phe-L-Arg-p-nitroanilide at 100 uM incubated for 2 hrs measured for 20 mins by microplate reader analysis
Procedure, shortened: (§1)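 Counter-screen in 0.1 M HEPES with 0.5 M NaCl, pH 7.25, 96-well format, duplicates. Chymotrypsin, trypsin and porcine pancreatic elastase were commercial; thrombin and plasminogen were purified in-house. Chromogenic substrate hydrolysis followed kinetically at 405 nm on a plate reader. Test compounds up to 100 μM maximum; AEBSF run as irreversible positive control with IC50 determined.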

Plasminogen [3] = molecular target: T3, Plasminogen (Homo sapiens, UniProt P00747); assay: Inhibition of plasmin assessed as hydrolysis of H-D-Val-L-Leu-L-Lys-p-nitroanilide at 100 uM incubated for 2 hrs measured for 20 mins by microplate reader analysis; procedure, shortened: as §1
T3 sequence (P00747 97-580 limits assumed): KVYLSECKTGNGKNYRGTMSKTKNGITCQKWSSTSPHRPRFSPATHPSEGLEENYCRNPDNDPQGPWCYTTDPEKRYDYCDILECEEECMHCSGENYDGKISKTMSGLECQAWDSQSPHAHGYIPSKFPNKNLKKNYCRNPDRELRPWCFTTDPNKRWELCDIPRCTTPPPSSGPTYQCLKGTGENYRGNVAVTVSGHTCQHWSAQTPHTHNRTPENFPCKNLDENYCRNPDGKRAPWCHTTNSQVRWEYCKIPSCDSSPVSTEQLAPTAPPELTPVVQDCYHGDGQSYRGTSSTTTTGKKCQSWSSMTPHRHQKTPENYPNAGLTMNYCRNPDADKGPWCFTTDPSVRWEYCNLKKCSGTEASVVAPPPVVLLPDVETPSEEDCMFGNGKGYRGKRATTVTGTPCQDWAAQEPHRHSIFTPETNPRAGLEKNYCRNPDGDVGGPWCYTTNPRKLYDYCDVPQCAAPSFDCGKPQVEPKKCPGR
T3 sequence (P00747 581-810 limits assumed): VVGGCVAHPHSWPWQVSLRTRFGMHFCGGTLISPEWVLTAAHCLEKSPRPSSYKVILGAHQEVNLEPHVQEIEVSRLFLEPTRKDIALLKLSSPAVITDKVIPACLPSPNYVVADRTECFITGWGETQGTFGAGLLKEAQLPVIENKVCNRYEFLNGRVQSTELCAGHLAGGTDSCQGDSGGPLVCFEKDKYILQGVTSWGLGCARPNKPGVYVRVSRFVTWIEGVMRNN

Neutrophil elastase [4] = molecular target: T1, Neutrophil elastase; assay: Uncompetitive inhibition of human neutrophil elastase assessed as hydrolysis of N-succinyl-Ala-Ala-Pro-Val-p-nitroanilide incubated for 2 hrs measured for 20 mins by Dixon and Cornish-Bowden analysis
Procedure, shortened: (§2)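 Mechanism study: HNE (final 30 nM) preincubated 2 h at 25 °C with inhibitor (final 5−20 μM, 3 concentrations) in 0.1 M HEPES, 0.5 M NaCl, pH 7.25, 5.5% DMSO. Suc-Ala-Ala-Pro-Val-pNA added at two final levels, 0.0875 or 0.35 mM. Rate followed at 405 nm, 25 °C, 20 min. Duplicates; Dixon and Cornish-Bowden plots.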

[5] = Inhibition of trypsin assessed as hydrolysis of H-D-Pro-L-Phe-L-Arg-p-nitroanilide at 100 uM incubated for 2 hrs measured for 20 mins by microplate reader analysis; procedure, shortened: as §1
[6] = Inhibition of chymotrypsin assessed as hydrolysis of N-succinyl-Ala-Ala-Pro-Phe-p-nitroanilide at 100 uM incubated for 2 hrs measured for 20 mins by microplate reader analysis; procedure, shortened: as §1
[7] = molecular target: Pancreatic elastase (Sus scrofa) (UniProt P08419+P00772); assay: Inhibition of porcine pancreatic elastase assessed as hydrolysis of N-succinyl-Ala-Ala-Ala-p-nitroanilide at 100 uM incubated for 2 hrs measured for 20 mins by microplate reader analysis; format: protein assay; procedure, shortened: as §1
[8] = molecular target: T4, Cathepsin G (Homo sapiens) (UniProt P08311); assay: Inhibition of cathepsin G assessed as hydrolysis of N-succinyl-Ala-Ala-Pro-Phe-p-nitroanilide at 100 uM incubated for 2 hrs measured for 20 mins by microplate reader analysis
T4 sequence (whole entry): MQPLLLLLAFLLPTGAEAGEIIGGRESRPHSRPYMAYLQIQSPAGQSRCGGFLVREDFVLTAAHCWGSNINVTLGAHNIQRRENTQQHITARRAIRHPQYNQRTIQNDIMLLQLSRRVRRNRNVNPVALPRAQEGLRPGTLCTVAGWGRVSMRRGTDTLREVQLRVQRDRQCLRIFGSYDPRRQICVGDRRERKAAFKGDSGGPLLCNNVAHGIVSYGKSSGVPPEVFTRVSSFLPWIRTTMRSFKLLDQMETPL

Prothrombin [9] = molecular target: T2, Prothrombin; assay: Inhibition of thrombin assessed as hydrolysis of H-D-Pro-L-Phe-L-Arg-p-nitroanilide incubated for 2 hrs measured for 20 mins by microplate reader analysis; procedure, shortened: as §1
Plasminogen [10] = molecular target: T3, Plasminogen; assay: Inhibition of plasmin assessed as hydrolysis of H-D-Val-L-Leu-L-Lys-p-nitroanilide incubated for 2 hrs measured for 20 mins by microplate reader analysis
Procedure, shortened: (§3)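 Selectivity panel run in duplicate in 0.1 M HEPES with 0.5 M NaCl, pH 7.25. p-Nitroanilide release was followed kinetically at 405 nm, with inhibitor tested up to 100 μM maximum. Plasmin came from plasminogen purified in-house; porcine pancreatic elastase was commercial. IC50 values were determined.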

Pancreatic elastase = Pancreatic elastase (Sus scrofa, UniProt P08419+P00772); assay: Inhibition of porcine pancreatic elastase assessed as hydrolysis of N-succinyl-Ala-Ala-Ala-p-nitroanilide incubated for 2 hrs measured for 20 mins by microplate reader analysis; format: protein assay; procedure, shortened: as §3
[11] = Inhibition of chymotrypsin assessed as hydrolysis of N-succinyl-Ala-Ala-Pro-Phe-p-nitroanilide incubated for 2 hrs measured for 20 mins by microplate reader analysis; procedure, shortened: as §1
[12] = Inhibition of trypsin assessed as hydrolysis of H-D-Pro-L-Phe-L-Arg-p-nitroanilide incubated for 2 hrs measured for 20 mins by microplate reader analysis; procedure, shortened: as §1
Neutrophil elastase [13] = molecular target: T1, Neutrophil elastase; assay: Noncompetitive inhibition of human neutrophil elastase assessed as hydrolysis of N-succinyl-Ala-Ala-Pro-Val-p-nitroanilide incubated for 2 hrs measured for 20 mins by Dixon and Cornish-Bowden analysis; procedure, shortened: as §2
Cathepsin G = molecular target: T5, Cathepsin G (Homo sapiens, UniProt P08311); assay: Inhibition of cathepsin G assessed as hydrolysis of N-succinyl-Ala-Ala-Pro-Phe-p-nitroanilide incubated for 2 hrs measured for 20 mins by microplate reader analysis
T5 sequence (P08311 whole entry): T4 sequence (whole entry)

Neutrophil elastase [14] = molecular target: T1, Neutrophil elastase; assay: Inhibition of human neutrophil elastase
[15] = Inhibition of HIV protease; design: species or system Human immunodeficiency virus

Compound: CCCCNC(=O)CC[Si](O)(O)[C@H](CC(C)C)NC(=O)[C@@H](NC(C)=O)[C@@H](C)CC
IC50 (Neutrophil elastase [1]): > 200 µM

Compound: CCCCNC(=O)CNC(=O)[C@H](CC(C)C)NC(=O)[C@@H](NC(=O)C(F)(F)F)[C@@H](C)CC (Tfa-Ile-Leu-Gly-NHBu)
IC50 (Neutrophil elastase [1]): > 200 µM

Compound: Cl.NCCc1ccc(S(=O)(=O)F)cc1 [4-AMINOETHYLBENZENESULFONYL FLUORIDE HYDROCHLORIDE]
IC50 (Prothrombin [9]): 62 µM | IC50 (Plasminogen [10]): 240 µM | IC50 (Cathepsin G): 250 µM | IC50 (Pancreatic elastase): 160 µM | IC50 [11]: 12 µM | IC50 [12]: 10 µM

Compound: CCCCNC(=O)CNC(=O)[C@H](CC(C)C)NC(=O)[C@@H](NC(C)=O)[C@@H](C)CC (Ac-Ile-Leu-Gly-NHBu)
IC50 (Neutrophil elastase [1]): > 200 µM

Compound: CCCCNC(=O)CC[Si](O)(O)[C@H](CC(C)C)NC(=O)[C@@H](NC(=O)Cc1ccc2ccccc2c1)[C@@H](C)CC
IC50 (Neutrophil elastase [14]): 0.3 µM

Compound: O=C(N[C@H]1c2ccccc2C[C@H]1O)[C@H](Cc1ccccc1)C[Si](O)(O)C[C@@H](Cc1ccccc1)C(=O)N[C@H]1c2ccccc2C[C@H]1O
Ki [15]: 0.0027 µM

Other lines, results leading:

inhibition (Prothrombin [2]): inactive | inhibition (Plasminogen [3]): inactive | Ki (Neutrophil elastase [4]): 4 µM | IC50 (Neutrophil elastase [1]): 16 µM | inhibition [5]: inactive | inhibition [6]: inactive | inhibition [7]: inactive | inhibition [8]: inactive
Compound: CCCCNC(=O)CC[Si](O)(O)[C@H](CC(C)C)NC(=O)[C@@H](NC(=O)c1ccc2ccccc2c1)[C@@H](C)CC

IC50 (Prothrombin [9]): 100 µM | IC50 (Plasminogen [10]): 99 µM | IC50 (Pancreatic elastase): 55 µM | IC50 [11]: 150 µM | IC50 [12]: 89 µM | Ki (Neutrophil elastase [13]): 18 µM | IC50 (Neutrophil elastase [1]): 14 µM | inhibition [8]: inactive
Compound: CCCCNC(=O)CNC(=O)[C@H](CC(C)C)NC(=O)[C@@H](NC(=O)Cc1ccc2ccccc2c1)[C@@H](C)CC

inhibition (Plasminogen [3]): inactive | IC50 (Prothrombin [9]): 92 µM | IC50 [11]: 110 µM | IC50 [12]: 58 µM | Ki (Neutrophil elastase [13]): 13 µM | IC50 (Neutrophil elastase [1]): 14 µM | inhibition [7]: inactive
Compound: CCCCNC(=O)CC[Si](c1ccccc1)(c1ccccc1)[C@H](CC(C)C)NC(=O)[C@@H](NC(=O)Cc1ccc2ccccc2c1)[C@@H](C)CC

IC50 (Neutrophil elastase [1]): 39 µM
Compound: CC[C@H](C)[C@H](NC(=O)Cc1ccc2ccccc2c1)C(=O)N[C@@H](CC(C)C)[Si](C)(O)O

inhibition (Prothrombin [2]): inactive | inhibition (Plasminogen [3]): inactive | IC50 (Neutrophil elastase [14]): 0.3 µM | Ki (Neutrophil elastase [4]): 3.5 µM | IC50 (Neutrophil elastase [1]): 18 µM | inhibition [5]: inactive | inhibition [6]: inactive | inhibition [7]: inactive | inhibition [8]: inactive
Compound: CCCCNC(=O)CC[Si](O)(O)[C@@H](CC(C)C)NC(=O)[C@@H](NC(=O)Cc1ccc2ccccc2c1)[C@@H](C)CC

inhibition (Prothrombin [2]): inactive | inhibition (Plasminogen [3]): inactive | Ki (Neutrophil elastase [4]): 5 µM | IC50 (Neutrophil elastase [1]): 38 µM | inhibition [5]: inactive | inhibition [6]: inactive | inhibition [7]: inactive | inhibition [8]: inactive
Compound: CCCCNC(=O)CC[Si](O)(O)[C@H](CC(C)C)NC(=O)[C@@H](NC(=O)Cc1ccccc1)[C@@H](C)CC

IC50 (Neutrophil elastase [1]): 51 µM
Compound: CCCCNC(=O)CNC(=O)[C@H](CC(C)C)NC(=O)[C@@H](NC(=O)Cc1ccccc1)[C@@H](C)CC (PhAc-Ile-Leu-Gly-NHBu)

IC50 (Neutrophil elastase [1]): 46 µM
Compound: CCCCNC(=O)CC[Si](O)(O)[C@H](CC(C)C)NC(=O)[C@@H](NC(=O)C(F)(F)F)[C@@H](C)CC
